Assays:
[1] = system: RA patients; test: Study 1, treatment‐emergent adverse events; assay type: in vivo, human; conditions: for treatment-related TEAE: Abdominal discomfort / treatment-related TEAE: Abdominal pain, upper / treatment-related TEAE: Aspartate aminotransferase increased / treatment-related TEAE: Blood amylase increased / treatment-related TEAE: Blood and lymphatic system disorders / treatment-related TEAE: Blood triglycerides increased / treatment-related TEAE: Cystitis, noninfectious / treatment-related TEAE: Duodenogastric reflux / treatment-related TEAE: Ear and labyrinth disorders / treatment-related TEAE: Gastrointestinal disorders / treatment-related TEAE: Gastrointestinal pain / treatment-related TEAE: General disorders and administration site reactions / treatment-related TEAE: Gingival bleeding / treatment-related TEAE: Infections and infestations / treatment-related TEAE: Laboratory findings / treatment-related TEAE: Lipase increased / treatment-related TEAE: Musculoskeletal and connective tissue disorders / treatment-related TEAE: Nervous system disorders / treatment-related TEAE: Renal and urinary disorders: study 1
Procedure, shortened: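 Both double-blind, placebo-controlled trials in RA patients on stable MTX. Oral capsules daily for 4 weeks, with 7–10-day follow-up: 200 mg once daily or 100 mg twice daily (study 1); 30, 75, 150 or 300 mg once daily (study 2). At every visit: AEs, vital signs, hematology, serum biochemistry, coagulation and urinalysis. EKG at baseline and follow-up, plus week 4 in study 1. Safety population, descriptive treatment-emergent AE summaries.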

[2] = system: healthy volunteers; conditions: cited from earlier work
[3] = system: RA patients with an inadequate response to MTX; test: Study 2; assay type: in vivo, human; conditions: study 2
Procedure, shortened: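 Randomized, double-blind, placebo-controlled dose-ranging trial: 91 RA patients, 19 sites in 4 countries, 1:1:1:1:1 allocation. Patients had MTX for ≥12 weeks and a stable 7.5–25 mg/week dose for ≥4 weeks, continued throughout. Oral capsules once daily at 30, 75, 150 or 300 mg for 4 weeks. Read-outs: ACR responses, DAS28-CRP and HAQ DI change from baseline at week 4. Intent-to-treat population.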

O=C(Nc1nc2cccc(-c3ccc(CN4CCS(=O)(=O)CC4)cc3)n2n1)C1CC1 [Filgotinib]
treatment-related TEAE: Abdominal discomfort ([1]; 100 mg twice daily): 1 (8.3) number (%) of patients | treatment-related TEAE: Abdominal pain, upper ([1]; 100 mg twice daily): 0 number (%) of patients | treatment-related TEAE: Aspartate aminotransferase increased ([1]; 100 mg twice daily): 0 number (%) of patients | treatment-related TEAE: Blood amylase increased ([1]; 100 mg twice daily): 0 number (%) of patients | treatment-related TEAE: Blood and lymphatic system disorders ([1]; 100 mg twice daily): 0 number (%) of patients | treatment-related TEAE: Blood triglycerides increased ([1]; 100 mg twice daily): 0 number (%) of patients | treatment-related TEAE: Cystitis, noninfectious ([1]; 100 mg twice daily): 0 number (%) of patients | treatment-related TEAE: Duodenogastric reflux ([1]; 100 mg twice daily): 0 number (%) of patients | treatment-related TEAE: Ear and labyrinth disorders ([1]; 100 mg twice daily): 0 number (%) of patients | treatment-related TEAE: Gastrointestinal disorders ([1]; 100 mg twice daily): 2 (16.7) number (%) of patients | treatment-related TEAE: Gastrointestinal pain ([1]; 100 mg twice daily): 0 number (%) of patients | treatment-related TEAE: General disorders and administration site reactions ([1]; 100 mg twice daily): 0 number (%) of patients | treatment-related TEAE: Gingival bleeding ([1]; 100 mg twice daily): 0 number (%) of patients | treatment-related TEAE: Infections and infestations ([1]; 100 mg twice daily): 0 number (%) of patients | treatment-related TEAE: Laboratory findings ([1]; 100 mg twice daily): 1 (8.3) number (%) of patients | treatment-related TEAE: Lipase increased ([1]; 100 mg twice daily): 1 (8.3) number (%) of patients | treatment-related TEAE: Musculoskeletal and connective tissue disorders ([1]; 100 mg twice daily): 0 number (%) of patients | treatment-related TEAE: Nervous system disorders ([1]; 100 mg twice daily): 1 (8.3) number (%) of patients | treatment-related TEAE: Renal and urinary disorders ([1]; 100 mg twice daily): 0 number (%) of patients | treatment-related TEAE: Abdominal discomfort ([1]; 200 mg once daily): 0 number (%) of patients | treatment-related TEAE: Abdominal pain, upper ([1]; 200 mg once daily): 1 (8.3) number (%) of patients | treatment-related TEAE: Aspartate aminotransferase increased ([1]; 200 mg once daily): 0 number (%) of patients | treatment-related TEAE: Blood amylase increased ([1]; 200 mg once daily): 0 number (%) of patients | treatment-related TEAE: Blood and lymphatic system disorders ([1]; 200 mg once daily): 0 number (%) of patients | treatment-related TEAE: Blood triglycerides increased ([1]; 200 mg once daily): 0 number (%) of patients | treatment-related TEAE: Cystitis, noninfectious ([1]; 200 mg once daily): 0 number (%) of patients | treatment-related TEAE: Duodenogastric reflux ([1]; 200 mg once daily): 0 number (%) of patients | treatment-related TEAE: Ear and labyrinth disorders ([1]; 200 mg once daily): 0 number (%) of patients | treatment-related TEAE: Gastrointestinal disorders ([1]; 200 mg once daily): 2 (16.7) number (%) of patients | treatment-related TEAE: Gastrointestinal pain ([1]; 200 mg once daily): 0 number (%) of patients | treatment-related TEAE: General disorders and administration site reactions ([1]; 200 mg once daily): 0 number (%) of patients | treatment-related TEAE: Gingival bleeding ([1]; 200 mg once daily): 0 number (%) of patients | treatment-related TEAE: Infections and infestations ([1]; 200 mg once daily): 0 number (%) of patients | treatment-related TEAE: Laboratory findings ([1]; 200 mg once daily): 0 number (%) of patients | treatment-related TEAE: Lipase increased ([1]; 200 mg once daily): 0 number (%) of patients | treatment-related TEAE: Musculoskeletal and connective tissue disorders ([1]; 200 mg once daily): 0 number (%) of patients | treatment-related TEAE: Nervous system disorders ([1]; 200 mg once daily): 1 (8.3) number (%) of patients | treatment-related TEAE: Renal and urinary disorders ([1]; 200 mg once daily): 0 number (%) of patients | overall tolerability ([1]; studies 1 and 2): generally well tolerated | inhibition of JAK pathways in PD assays ([2]; healthy volunteers, daily doses of ≥100 mg): Significant inhibition of JAK‐1 pathways but not JAK‐2 | tolerability and safety in healthy volunteers ([2]; up to 10 days, doses up to 450 mg once daily): well tolerated and safe | ACR20 responders at week 4 ([3]; 30 mg once daily): 6 (35.3) no. (%) | ACR50 responders at week 4 ([3]; 30 mg once daily): 2 (11.8) no. (%) | DAS28‐CRP, mean change from baseline at week 4 ([3]; 30 mg once daily): −1.08 | EULAR cumulative score, good/moderate, at week 4 ([3]; 30 mg once daily): 58.8% | HAQ DI score, mean change from baseline at week 4 ([3]; 30 mg once daily): −0.15 | Patient's assessment of pain, mean change from baseline at week 4 ([3]; 30 mg once daily): −7.41 0–10‐cm VAS | Patient's global assessment of disease activity, mean change from baseline at week 4 ([3]; 30 mg once daily): −11.88 0–10‐cm VAS | Physician's global assessment of disease activity, mean change from baseline at week 4 ([3]; 30 mg once daily): −9.76 0–10‐cm VAS | Remission rate (DAS28‐CRP <2.6) at week 4 ([3]; 30 mg once daily): 2 (11.8) no. (%) | SJC66, mean change from baseline at week 4 ([3]; 30 mg once daily): −6.24 | Serum CRP, mean change from baseline at week 4 ([3]; 30 mg once daily): -13.28 mg/L | TJC68, mean change from baseline at week 4 ([3]; 30 mg once daily): −10.18 | ACR20 responders at week 4 ([3]; 75 mg once daily): 12 (54.5) no. (%)

From publication PMC5656813 (Arthritis & Rheumatology (Hoboken, N.j.), 2017)
